Laboratory results: ChEMBL document CHEMBL1131436, “Repaglinide and related hypoglycemic benzoic acid derivatives” (1998)
Values joined by “and” are separate entries in the source; they are usually repeats but may differ in a detail not shown here. Identical values can stand only once. Active and inactive are the calls of the source. The calls are words filed in the database; no cut-off is given here.

How the values were obtained:
Rattus norvegicus [1] = test: Maximum % decrease of blood glucose (deltaBG) was observed within 4 hour after administration orally at 100 mg/kg dose to fasted adult female rats versus a control group; format: functional; settings: route oral
Procedure, shortened: (§1)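 Female Wistar rats (Chbb THOM, SPF, 200-220 g), fasted 24 h, dosed orally by gavage as suspension in 1.5% Tylose methylcellulose (10 mL/kg). Whole blood from retrobulbar plexus under light halothane, deproteinized with 0.33 M HClO4; glucose by hexokinase/G6PDH, hourly up to 4 h. % decrease vs control group (N = 7), Student's t-test, P ≤ 0.05.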

Rattus norvegicus [2] = test: Maximum % decrease of blood glucose (deltaBG) was observed within 4 hour after administration orally at 100 mg/kg dose to fasted adult female rats versus a control group; NS =' not significant'; format: functional, organism-based; set-up: dose 100 mg/kg; procedure, shortened: as §1
Rattus norvegicus [3] = test: Maximum % decrease of blood glucose (deltaBG) was observed within 4 hour after administration orally at 5 mg/kg dose to fasted adult female rats versus a control group; NS =' not significant'; format: functional, organism-based; set-up: dose 5 mg/kg; procedure, shortened: as §1
Rattus norvegicus [4] = species on record: Rattus norvegicus; settings: Blood, 0.1 mg/kg
Rattus norvegicus [5] = test: Maximum % decrease of blood glucose (deltaBG) was observed within 4 hour after administration orally at 0.1 mg/kg dose to fasted adult female rats versus a control group; NS =' not significant'; format: functional, organism-based; set-up: dose 0.1 mg/kg; procedure, shortened: as §1
Rattus norvegicus [6] = species on record: Rattus norvegicus; settings: Blood, 0.1 mg/kg; remark: listed apart in the source
Rattus norvegicus [7] = test: Maximum % decrease of blood glucose (deltaBG) was observed within 4 hour after administration orally at 0.3 mg/kg dose to fasted adult female rats versus a control group; format: functional; settings: route oral; procedure, shortened: as §1
Rattus norvegicus [8] = test: Half-maximal effective dose was measured on rat blood glucose after administrating at 4 hr; format: functional
Procedure, shortened: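 Adult fasted female Wistar rats (Chbb THOM, SPF, 200-220 g), food withdrawn 24 h; oral gavage of suspension in 1.5% Tylose (methylcellulose), 10 mL/kg. Retrobulbar blood under light halothane; glucose by hexokinase/G6PDH after HClO4 deproteinization, hourly to 4 h. ED50 from fit of glucose vs dose, y = b + [a × k/(k + x^nH)], Hill coefficient nH.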

Rattus norvegicus [9] = species on record: Rattus norvegicus; settings: Blood, 0.1 mg/kg; remark: listed apart in the source
Rattus norvegicus [10] = test: Maximum % decrease of blood glucose (deltaBG) was observed within 3 hour after administration orally at 0.1 mg/kg dose to fasted adult female rats versus a control group; NS =' not significant'; format: functional, organism-based; set-up: dose 0.1 mg/kg; procedure, shortened: as §1
Rattus norvegicus [11] = test: Maximum % decrease of blood glucose (deltaBG) was observed within 4 hour after administration orally at 0.1 mg/kg dose to fasted adult female rats versus a control group; format: functional; settings: route oral; procedure, shortened: as §1
Rattus norvegicus [12] = test: Maximum % decrease of blood glucose (deltaBG) was observed within 4 hour after administration orally at 0.01 mg/kg dose to fasted adult female rats versus a control group; NS =' not significant'; format: functional, organism-based; set-up: dose 0.01 mg/kg; procedure, shortened: as §1
Rattus norvegicus [13] = test: Maximum % decrease of blood glucose (deltaBG) was observed within 4 hour after administration orally at 0.4 mg/kg dose to fasted adult female rats versus a control group; format: functional; settings: route oral; procedure, shortened: as §1
Rattus norvegicus [14] = test: Maximum % decrease of blood glucose (deltaBG) was observed within 4 hour after administration orally at 1 mg/kg dose to fasted adult female rats versus a control group; format: functional; settings: route oral, 1 mg/kg; procedure, shortened: as §1
Rattus norvegicus [15] = test: Maximum % decrease of blood glucose (deltaBG) was observed within 4 hour after administration orally at 0.25 mg/kg dose to fasted adult female rats versus a control group; format: functional; settings: route oral
Procedure, shortened: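 Adult female Wistar rats (Chbb THOM, SPF; 200-220 g) fasted 24 h, N=7 per group. Compound suspended in 1.5% methylcellulose (Tylose) and dosed by oral gavage at 10 mL/kg. Retrobulbar blood was drawn under light halothane hourly for up to 4 h. Glucose was read by hexokinase/G6PDH after HClO4 deproteinisation. Value is the maximum % fall versus vehicle controls; Student's t-test, P ≤ 0.05.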

Rattus norvegicus [16] = test: Maximum % decrease of blood glucose (deltaBG) was observed within 4 hour after administration orally at 0.5 mg/kg dose to fasted adult female rats versus a control group; format: functional; settings: route oral; procedure, shortened: as §1
Rattus norvegicus [17] = test: Maximum % decrease of blood glucose (deltaBG) was observed within 4 hour after administration orally at 0.01 mg/kg dose to fasted adult female rats versus a control group; format: functional; settings: route oral; procedure, shortened: as §1
Rattus norvegicus [18] = test: Maximum % decrease of blood glucose (deltaBG) was observed within 2 hour after administration orally at 0.5 mg/kg dose to fasted adult female rats versus a control group; format: functional; settings: route oral; procedure, shortened: as §1
Rattus norvegicus [19] = test: Maximum % decrease of blood glucose (deltaBG) was observed within 1 hour after administration orally at 0.5 mg/kg dose to fasted adult female rats versus a control group; format: functional; settings: route oral; procedure, shortened: as §1
Rattus norvegicus [20] = test: Maximum % decrease of blood glucose (deltaBG) was observed within 3 hour after administration orally at 0.5 mg/kg dose to fasted adult female rats versus a control group; format: functional; settings: route oral; procedure, shortened: as §1
Rattus norvegicus [21] = test: Maximum % decrease of blood glucose (deltaBG) was observed within 0.5 hour after administration orally at 0.1 mg/kg dose to fasted adult female rats versus a control group; format: functional; settings: route oral
Rattus norvegicus [22] = test: Maximum % decrease of blood glucose (deltaBG) was observed within 2 hour after administration orally at 0.1 mg/kg dose to fasted adult female rats versus a control group; format: functional; settings: route oral; procedure, shortened: as §1
Rattus norvegicus [23] = test: Maximum % decrease of blood glucose (deltaBG) was observed within 1 hour after administration orally at 0.1 mg/kg dose to fasted adult female rats versus a control group; format: functional; settings: route oral; procedure, shortened: as §1
Rattus norvegicus [24] = test: Maximum % decrease of blood glucose (deltaBG) was observed within 3 hour after administration orally at 0.1 mg/kg dose to fasted adult female rats versus a control group; format: functional; settings: route oral; procedure, shortened: as §1
Rattus norvegicus [25] = test: Maximum % decrease of blood glucose (deltaBG) was observed within 1 hr after administration orally at 0.5 mg/kg dose to fasted adult female rats versus a control group; format: functional; settings: route oral; procedure, shortened: as §1
Rattus norvegicus [26] = test: Maximum % decrease of blood glucose (deltaBG) was observed within 4 hour after administration orally at 50 mg/kg dose to fasted adult female rats versus a control group; format: functional; settings: route oral; procedure, shortened: as §1
Rattus norvegicus [27] = test: Maximum % decrease of blood glucose (deltaBG) was observed within 4 hour after administration orally at 0.6 mg/kg dose to fasted adult female rats versus a control group; format: functional; settings: route oral; procedure, shortened: as §1
Rattus norvegicus [28] = test: Maximum % decrease of blood glucose (deltaBG) was observed within 4 hour after administration orally at 50 mg/kg dose to fasted adult female rats versus a control group; NS =' not significant'; format: functional, organism-based; set-up: dose 50 mg/kg; procedure, shortened: as §1
[29] = Rattus norvegicus, Blood, 4 h, read-out: ED50

O=C(O)c1ccc(CCNC(=O)c2cccc(Cl)c2)cc1
Delta BG (Rattus norvegicus [1]): -23%

O=C(NCCc1ccccc1)c1cc(Cl)ccc1N1CCCCCCCC1
Delta BG (Rattus norvegicus [2]): Not significant

CC(NC(=O)Cc1ccc(C(=O)O)cc1)c1cc(Cl)ccc1N1CCCCCC1 (stereo unspecified)
Delta BG (Rattus norvegicus [3]): Not significant

COc1ccc(Cl)cc1C(=O)NCCc1ccc(S(=O)(=O)NC(=O)NC2CCCCC2)cc1 [GLYBURIDE]
Delta BG (Rattus norvegicus [4]): inactive | Delta BG (Rattus norvegicus [5]): inactive | Delta BG (Rattus norvegicus [6]): inactive | Delta BG (Rattus norvegicus [7]): -25% | ED50 (Rattus norvegicus [8]; [29]): 0.255 mg/kg | Delta BG (Rattus norvegicus [9]): inactive | Delta BG (Rattus norvegicus [10]): inactive

CCOc1cc(CC(=O)NC(CC)c2ccccc2N2CCCCC2)ccc1C(=O)O (stereo unspecified)
Delta BG (Rattus norvegicus [11]): -42% | Delta BG (Rattus norvegicus [12]): Not significant

O=C(Cc1ccc(C(=O)O)cc1)N[C@@H](c1ccccc1)c1ccccc1N1CCCCC1
Delta BG (Rattus norvegicus [13]): -33%

O=C(O)c1ccc(CCNC(=O)c2cc(Cl)ccc2N2CCCCCCCC2)cc1
Delta BG (Rattus norvegicus [14]): -40% and -39% | Delta BG (Rattus norvegicus [15]): -13% and -18% | Delta BG (Rattus norvegicus [16]): -33% | ED50 (Rattus norvegicus [8]; [29]): 0.38 mg/kg

CCOc1cc(CC(=O)N[C@@H](CC(C)C)c2ccccc2N2CCCCC2)ccc1C(=O)O (stereo in doubt; 6al) [REPAGLINIDE]
Delta BG (Rattus norvegicus [11]; 0.1 mg/kg): -44% | Delta BG (Rattus norvegicus [17]): -19% | ED50 (Rattus norvegicus [8]): 0.022 mg/kg

CCCC(NC(=O)Cc1ccc(C(=O)O)c(OC)c1)c1ccccc1N1CCCCC1 (stereo unspecified)
Delta BG (Rattus norvegicus [18]): -39% | Delta BG (Rattus norvegicus [19]): -42% | Delta BG (Rattus norvegicus [5]): Not significant | Delta BG (Rattus norvegicus [11]): -43% | Delta BG (Rattus norvegicus [20]): -37% | Delta BG (Rattus norvegicus [16]): -31% | Delta BG (Rattus norvegicus [21]): -38% | Delta BG (Rattus norvegicus [22]): -27% | Delta BG (Rattus norvegicus [23]): -43% | Delta BG (Rattus norvegicus [10]): Not significant

CCC1=C(C)CN(C(=O)NCCc2ccc(S(=O)(=O)NC(=O)N[C@H]3CC[C@H](C)CC3)cc2)C1=O [GLIMEPIRIDE]
Delta BG (Rattus norvegicus [11]): -18% | Delta BG (Rattus norvegicus [24]): -14% | Delta BG (Rattus norvegicus [21]): -8% | Delta BG (Rattus norvegicus [7]): -35% | Delta BG (Rattus norvegicus [22]): -18% | ED50 (Rattus norvegicus [8]; [29]): 0.182 mg/kg | Delta BG (Rattus norvegicus [23]): -17%

CCCC(NC(=O)Cc1ccc(C(=O)O)cc1)c1ccccc1N1CCCCC1 (stereo unspecified)
Delta BG (Rattus norvegicus [18]): -34% | Delta BG (Rattus norvegicus [11]; 0.1 mg/kg): -27% and -9% | Delta BG (Rattus norvegicus [20]): -23% | Delta BG (Rattus norvegicus [25]): -42% | Delta BG (Rattus norvegicus [24]): -16% | Delta BG (Rattus norvegicus [16]): -18% | Delta BG (Rattus norvegicus [22]): -17% | ED50 (Rattus norvegicus [8]; [29]): 0.07 mg/kg | Delta BG (Rattus norvegicus [23]): -27%

CCCC(NC(=O)Cc1ccc(C(=O)O)c(OCC)c1)c1ccccc1N1CCCCC1 (stereo unspecified)
Delta BG (Rattus norvegicus [18]): -36% | Delta BG (Rattus norvegicus [19]): -43% | Delta BG (Rattus norvegicus [11]; 0.1 mg/kg): -32% and -18% | Delta BG (Rattus norvegicus [20]): -34% | Delta BG (Rattus norvegicus [24]): -25% | Delta BG (Rattus norvegicus [16]): -35% | Delta BG (Rattus norvegicus [22]): -30% | Delta BG (Rattus norvegicus [23]): -32%

CCCC(NC(=O)Cc1ccccc1)c1ccccc1N1CCCCC1 (stereo unspecified)
Delta BG (Rattus norvegicus [26]): -10%

CCOc1cc(CC(=O)N[C@@H](CC(C)C)c2ccccc2N2CCCCC2)ccc1C(=O)O (stereo in doubt; (S)-6al) [REPAGLINIDE]
Delta BG (Rattus norvegicus [11]; 0.1 mg/kg): -47% | Delta BG (Rattus norvegicus [24]): -34% | Delta BG (Rattus norvegicus [17]): -21% | Delta BG (Rattus norvegicus [21]): -42% | Delta BG (Rattus norvegicus [22]): -40% | ED50 (Rattus norvegicus [8]): 0.01 mg/kg | Delta BG (Rattus norvegicus [23]): -47%

O=C(Cc1ccc(C(=O)O)cc1)NC(c1ccccc1)c1ccccc1N1CCCCC1 (stereo unspecified)
Delta BG (Rattus norvegicus [13]): -23% | ED50 (Rattus norvegicus [8]; [29]): 0.38 mg/kg | Delta BG (Rattus norvegicus [27]): -36%

CC(NC(=O)Cc1ccc(-c2nn[nH]n2)cc1)c1ccccc1N1CCCCC1 (stereo unspecified)
Delta BG (Rattus norvegicus [28]): Not significant
